From PubChem BioAssay
The list is not random: actives were taken first. Their share in the collection is about 1.2%.
proCasp3 act = activators of human procaspase-3 D3A mutant, primary screen, biochemical, absorbance, PC-3 D3A mutant, single concentration. Caspase-3 (Homo sapiens), P42574. recombinant procaspase-3 D3A, Ac-DEVD-pNA absorbance 405 nm. activation, % at 8.5 µM. hit rate 0.11% among 330,000;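 active = activation above the mean of all tested compounds plus 3 SD, cut at about 21% in these data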
Target sequence (P42574 whole entry D9A/D28A/D175A): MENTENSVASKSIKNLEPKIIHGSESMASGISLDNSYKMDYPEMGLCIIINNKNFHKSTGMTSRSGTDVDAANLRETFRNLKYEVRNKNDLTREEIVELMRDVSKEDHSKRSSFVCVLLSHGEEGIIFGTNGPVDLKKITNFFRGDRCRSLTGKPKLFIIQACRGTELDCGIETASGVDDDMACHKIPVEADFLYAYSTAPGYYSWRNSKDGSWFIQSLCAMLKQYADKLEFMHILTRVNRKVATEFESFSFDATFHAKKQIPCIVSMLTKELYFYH
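Technique: 405 nm absorbance of p-nitroaniline, reads at 0 and 120 min; Test system: Procaspase-3 D3A mutant; Incubation: 1 h enzyme-compound preincubation, then 2 h substrate reaction, 25 °C; Repeats: singlicate, each compound tested once; Benchmarks: low control DMSO wells, high control DMSO plus 5 µM PC-3 D3A.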
proCasp7 act = procaspase-7 activators, primary screen, counter-screen for procaspase-3 activator project, biochemical, absorbance, HTS, human; hit rate 0.093% among 330,000; AID 463210, 2010; recombinant procaspase-7, Ac-DEVD-pNA absorbance 405 nm; D23A/D198A/D206A triple mutant, cannot self-cleave; scale: DMSO 0, 5 µM enzyme 100; Caspase-7 (Homo sapiens), P55210; activation, % at 8.5 µM;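 active = percent activation above the screen-wide mean plus 3 SD, cut at about 25% in these data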
Target sequence (P55210 whole entry D23A/D198A/D206A): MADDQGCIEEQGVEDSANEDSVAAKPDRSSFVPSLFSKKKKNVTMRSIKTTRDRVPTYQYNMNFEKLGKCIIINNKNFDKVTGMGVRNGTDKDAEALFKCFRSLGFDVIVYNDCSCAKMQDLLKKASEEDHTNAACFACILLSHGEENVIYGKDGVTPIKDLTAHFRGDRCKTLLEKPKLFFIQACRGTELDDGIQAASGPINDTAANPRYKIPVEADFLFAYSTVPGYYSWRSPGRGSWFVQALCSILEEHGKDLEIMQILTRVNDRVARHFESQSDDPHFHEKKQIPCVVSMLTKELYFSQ
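signal = Epi-absorbance of released pNA at 405 nm, two timepoints | assay system = Uncleavable procaspase-7 mutant enzyme | reagent = Ac-DEVD-pNA substrate, 400 µM as added | times = 1 h enzyme–compound preincubation and 2 h substrate reaction, both 25 °C | benchmarks = low DMSO alone, high DMSO plus 5 µM PC-7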
MsrA inhibitor = bovine MsrA enzyme inhibitors, primary screen, biochemical, absorbance, HTS | AID 651718, 2012 | hit rate 0.75% among 360,000 | Methionine sulfoxide reductase A (Bos taurus) | inhibition, % at 15.5 µM | purified bovine MsrA, absorbance read-out; in the data active = inhibition above about 4.5%
MsrA act = bovine MsrA enzyme activators, primary screen, biochemical, absorbance, HTS | Methionine sulfoxide reductase A (Bos taurus) | purified bovine MsrA, absorbance read-out | activation, % at 10.6 µM | hit rate 0.3% among 360,000; in the data active = activation above about 7.5%
MsrA activ conf = bovine MsrA activators, retest, confirmation, biochemical, absorbance, HTS; shares compounds with MsrA act; purified bovine MsrA, absorbance read-out; activation, % at 10.6 µM; hit rate 12% among 1,000; AID 602270, 2012; in the data active = activation above about 4%;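 also: enzyme coupled to thioredoxin and thioredoxin reductase with NADPH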
Each line names hits and unclear results; the compound was inactive in the other large screens (follow-up assays come after a bar, where shown).

CS(=O)(=O)N1CCN(c2ccc([N+](=O)[O-])c(NCc3ccccc3)c2)CC1	none
Brc1ccc(N2O[C@H]3C=C[C@@H]2C3)nc1	none (no result: proCasp3 act, proCasp7 act, MsrA act)
COc1ccc(C(=O)N/C(=C\c2cn(S(=O)(=O)N(C)C)c3ccccc23)C(=O)NCCN2CCOCC2)cc1	MsrA inhibitor 4.6, MsrA act 18.3 | MsrA activ conf inactive
O=C1C(Cl)=C(NCCc2ccccc2)C(=O)c2ccccc21	none (no result: proCasp3 act, proCasp7 act)
COc1ccc(-c2nnn(Cc3ccccc3F)n2)cc1	MsrA act 16 | MsrA activ conf inactive
CCN1CCN(C2=C(NS(=O)(=O)c3ccc(C)cc3)C(=O)c3ccccc3C2=O)CC1	none
CCOC(=O)Cn1nc(C)c(NC(=O)COc2ccccc2)c1C	MsrA act 8.0 | MsrA activ conf inactive
COc1cccc(NC(=O)CN(C)C(=O)CCNC(=O)c2ccccc2Cl)c1	MsrA act 8.0 | MsrA activ conf inactive
COc1ccc(C(C)(O)c2nc(-c3cccc(C(F)(F)F)c3)cs2)cc1 (stereo not given)	MsrA act 9.8 (no result: proCasp3 act, proCasp7 act) | MsrA activ conf inactive
O=C(C=Cc1ccc(O)c(O)c1)NCC(=O)NC(Cc1ccccc1)C(=O)O (stereo not given)	none (no result: proCasp3 act, proCasp7 act, MsrA act)
C=CCN1C(=O)c2ccccc2C1(O)Cc1ccccc1 (stereo not given)	MsrA act 11.5 | MsrA activ conf inactive
Cc1cc(C)cc(NC(=S)N2CCCC2)c1	MsrA act 11.7 (no result: proCasp3 act, proCasp7 act) | MsrA activ conf inactive
CCN1CCN(C2=C(NS(=O)(=O)c3ccc(NC(C)=O)cc3)C(=O)c3ccccc3C2=O)CC1	MsrA act 8.9 | MsrA activ conf inactive
N#C/C(=C\c1ccc(O)cc1)C(=O)N1CCCC1	none
O=C(Cn1c(=O)oc2ccccc21)Nc1n[nH]c(=S)s1	MsrA act 7.9 | MsrA activ conf 5.5
CCOC(=O)CSc1nnc(-c2nnc(SCC(=O)OCC)n2CC)n1CC	MsrA act 7.7 | MsrA activ conf inactive
O=C1C=C(NCc2ccccc2)c2ccccc2C1=O	MsrA act 9.4 (no result: proCasp3 act, proCasp7 act) | MsrA activ conf 8.9
Cc1ccc(-n2[nH]c(C)c(C=Nc3ccc4[nH]c(=O)[nH]c4c3)c2=O)cc1C	none
CC(C)(C)C(=O)c1c(N)[nH]c(C(=O)c2ccccc2)c1-c1ccc([N+](=O)[O-])cc1	none (no result: proCasp3 act, proCasp7 act, MsrA act)
C=CCNc1oc(-c2ccc(Cl)cc2)nc1C#N	none
COc1ccc(C2CC(Cn3cc(C#N)c(=O)n(C)c3=O)ON2C)cc1 (stereo not given)	MsrA act 9.3 | MsrA activ conf inactive
COc1cc(OC)cc(C(=O)NC2CCN(CC(=O)Nc3cccc4ccccc34)CC2)c1	MsrA act 8.9 | MsrA activ conf inactive
C[C@H](NC(=O)C[C@@H]1C[C@@H]2c3cc(NC(=O)C4CCC4)ccc3O[C@@H]2[C@@H](CO)O1)c1ccccc1	none (no result: proCasp3 act, proCasp7 act, MsrA act)
Cc1ccc(-c2ccc(/C=N/NC(=O)CN3CCCC3)o2)cc1Cl	MsrA act 8.8 | MsrA activ conf inactive
COc1ccc(OC)c(N(CC(=O)NCc2ccccc2)S(=O)(=O)c2ccc(OC)c(OC)c2)c1	none
Cc1cc(Cl)cc2sc(=S)[nH]c12	MsrA act 8.2 (no result: proCasp3 act, proCasp7 act) | MsrA activ conf inactive
CC(=O)Nc1ccc(S(=O)(=O)NC2=C(N3CCN(C)CC3)C(=O)c3ccccc3C2=O)cc1	MsrA act 26 | MsrA activ conf inactive
C[n+]1c(-c2ccccc2)cc2c(=Cc3ccccc3)c3ccccc3n21	MsrA inhibitor 12, MsrA act 19 (no result: proCasp3 act, proCasp7 act) | MsrA activ conf 9.6
NC(=S)Nc1ccc2c(c1)OCO2	MsrA act 15 | MsrA activ conf inactive
COC(=O)[C@]12C[C@H](CC(=O)NCCC(C)C)C(=O)N(Cc3ccc4c(c3)OCO4)C1=C[C@H](COCc1ccccc1)O[C@@H]2C	none (no result: proCasp3 act, proCasp7 act, MsrA act)
Cc1sc(=NC(=O)c2ccco2)n(C)c1-c1ccccc1	none
C=CCN(c1cccc(C(F)(F)F)c1)S(=O)(=O)c1cccc(C(=O)OCC(=O)Nc2ccccc2)c1	MsrA act 8.3 | MsrA activ conf inactive
Cc1ccc(-n2sc3ccccc3c2=O)cc1	MsrA act 13 | MsrA activ conf inactive
Cc1cccc(N2C(=O)C3CCCN3C2=S)c1 (stereo not given)	none
S=c1[nH]nc(-c2ccncc2)n1Cc1ccccc1	MsrA act 8.5 | MsrA activ conf inactive
COc1cccc(C(C)(O)c2nc(-c3cccc(C(F)(F)F)c3)cs2)c1 (stereo not given)	none (no result: proCasp3 act, proCasp7 act)
COc1ccc(/C=N/NC(=O)c2cccnc2)cc1CN1CCc2cc(OC)c(OC)cc2C1C (stereo not given)	MsrA act 16.0 | MsrA activ conf inactive
COc1ccc(/C=N/NC(=O)c2[nH]c3ccc(Br)cc3c2-c2ccccc2)c(C(=O)O)c1OC	none
COC(=O)C1=C(C)N(Cc2cccc(C(F)(F)F)c2)C(=NCc2cc(OC)c(OC)c(OC)c2)NC1c1cccc(F)c1 (stereo not given)	none (no result: proCasp3 act, proCasp7 act, MsrA act)
C[C@H]1CN(S(=O)(=O)C(C)(C)C)[C@@H](CCO)/C1=C\CCO	none (no result: proCasp3 act, proCasp7 act, MsrA act)
O=C(NN=Cc1ccccc1O)C(=O)Nc1ccc(F)cc1	none (no result: proCasp3 act, proCasp7 act, MsrA act)
CCOC(=O)[C@@H]1CSCCS(=O)(=O)N1C(=O)[C@H](CC(C)C)NC(=O)OC(C)(C)C	none (no result: proCasp3 act, proCasp7 act, MsrA act)
CCOc1ccc(S(=O)(=O)NCCC(=O)NCc2ccco2)cc1	none
CC(C)CN1C(=O)c2ccccc2C1(O)Cc1ccccc1 (stereo not given)	none
CCOC(=O)C1(C(=O)OCC)N=C(c2ccccc2)C=C1c1ccccc1	none (no result: proCasp3 act, proCasp7 act, MsrA act)
COC(=O)[C@]12C[C@H](CC(=O)NCCCN3CCCC3=O)C(=O)N(Cc3ccc4c(c3)OCO4)C1=C[C@H](COCc1ccccc1)O[C@@H]2C	none (no result: proCasp3 act, proCasp7 act, MsrA act)
O=C1c2ccccc2-c2c1cccc2C(=O)N(CCO)CCO	MsrA act 12 | MsrA activ conf inactive
O=C(O)c1cccc2c1C(=O)c1ccccc1C2=O	none
COCCNC(=O)C1=NOC(Cn2cc(C#N)c(=O)n(C)c2=O)C1 (stereo not given)	none
Cc1cc(C)cc(N(CC(=O)Nc2ccccc2C(=O)N2CCOCC2)S(C)(=O)=O)c1	MsrA act 9.2 | MsrA activ conf inactive
Nc1nc2ccccc2n1/N=C/c1cccnc1	none
CCN(CC)c1ccc(C(=O)O)cc1	none
COC(=O)C1=C(C)N(C)C(=NCc2ccc3c(c2)OCO3)NC1c1cccc(Cl)c1 (stereo not given)	none (no result: proCasp3 act, proCasp7 act, MsrA act)
